# Active and inactive are the calls of the source. No cut-off for these calls is given here.
# Tests used:
# [1] = test system: TERT-RPE1; test: Cytotoxicity against human RPE1 cells assessed as reduction in cell viability after 48 hrs by ATPlite-based luminescent assay; details: RPE-1, 48 h
# Procedure, shortened: (§1)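 Cells were grown […] with 10% FBS, glutamax, NEAA and pen/strep at 37 °C, 5% CO2. Media were DMEM for RPE-1, HepG2 and BJ (BJ plus 10 ng/ml bFGF), F-12K for PC3, and IMDM for K562/HL-60. Cells were seeded at 500 per well and dosed from DMSO at 12 concentrations, 40 µM to 1 nM, in triplicate. After 48 h, intracellular ATP was read by luminescence. ED50 was obtained by variable-slope nonlinear regression.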
# [2] = test system: BJ; test: Cytotoxicity against human BJ cells assessed as reduction in cell viability after 48 hrs by ATPlite-based luminescent assay; procedure, shortened: as §1
# [3] = test system: K562; test: Cytotoxicity against human K562 cells assessed as reduction in cell viability after 48 hrs by ATPlite-based luminescent assay; details: K562, 48 h; procedure, shortened: as §1
# [4] = test system: HL-60; test: Cytotoxicity against human HL60 cells assessed as reduction in cell viability after 48 hrs by ATPlite-based luminescent assay; details: HL-60, 48 h; procedure, shortened: as §1
# [5] = test system: PC-3; test: Cytotoxicity against human PC3 cells assessed as reduction in cell viability after 48 hrs by ATPlite-based luminescent assay; details: PC-3, 48 h; procedure, shortened: as §1
# [6] = test system: MCF7; test: Cytotoxicity against human MCF7 cells assessed as reduction in cell viability after 48 hrs by ATPlite-based luminescent assay; details: MCF7, 48 h
# [7] = test system: HepG2; test: Cytotoxicity against human HepG2 cells assessed as reduction in cell viability after 48 hrs by ATPlite-based luminescent assay; details: HepG2, 48 h; procedure, shortened: as §1
# [8] = test system: TERT-RPE1; test: Induction of apoptosis in human RPE1 cells assessed as caspase 3/7 activity after 24 hrs by caspase-glo luminescent assay; type: cell-based; details: RPE-1, 24 h
# Procedure, shortened: (§2)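 Cells were seeded at 500 per well in their growth media and exposed to 12 concentrations from 40 µM to 1 nM, delivered from DMSO, in triplicate. After 24 h, caspase-3/7 activity was read by Caspase-Glo luminescence. Data were normalized and ED50 was fitted by variable-slope nonlinear regression.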
# [9] = test system: K562; test: Induction of apoptosis in human K562 cells assessed as caspase 3/7 activity after 24 hrs by caspase-glo luminescent assay; type: cell-based; details: K562, 24 h; procedure, shortened: as §2
# [10] = test system: HL-60; test: Induction of apoptosis in human HL60 cells assessed as caspase 3/7 activity after 24 hrs by caspase-glo luminescent assay; type: cell-based; details: HL-60, 24 h; procedure, shortened: as §2
# [11] = test system: PC-3; test: Induction of apoptosis in human PC3 cells assessed as caspase 3/7 activity after 24 hrs by caspase-glo luminescent assay; type: cell-based; details: PC-3, 24 h; procedure, shortened: as §2
# [12] = test system: HepG2; test: Induction of apoptosis in human HepG2 cells assessed as caspase 3/7 activity after 24 hrs by caspase-glo luminescent assay; type: cell-based; details: HepG2, 24 h; procedure, shortened: as §2
# [13] = test system: Staphylococcus aureus; test: Antibacterial activity against Staphylococcus aureus ATCC 6538 after 24 hrs by microdilution assay; type: functional; details: ATCC 6538, 24 h
# [14] = test system: Staphylococcus aureus; test: Antibacterial activity against methicillin-resistant Staphylococcus aureus HK5996/08 clinical isolate after 24 hrs by microdilution assay; type: functional; details: HK5996/08, 24 h
# [15] = test system: Staphylococcus epidermidis; test: Antibacterial activity against Staphylococcus epidermidis HK6966/08 clinical isolate after 24 hrs by microdilution assay; type: functional; details: HK6966/08, 24 h
# [16] = test system: Enterococcus sp.; test: Antibacterial activity against Enterococcus sp. HK14365/08 clinical isolate after 24 hrs by microdilution assay; type: functional; details: HK14365/08, 24 h
# [17] = test system: Escherichia coli; test: Antibacterial activity against Escherichia coli ATCC 8739 after 24 hrs by microdilution assay; type: functional; details: ATCC 8739, 24 h
# Procedure, shortened: (§3)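 Broth microdilution in Mueller-Hinton medium buffered to pH 7.4 (±0.2), with DMSO as diluent at no more than 2% final. Compounds were tested as 2-fold serial dilutions from 2000 to 0.488 µmol/l. The inoculum was 0.5 McFarland (1.5×10^8 cfu/ml). Plates were held at 37 °C and read visually at 24 and 48 h. MIC was taken as 95% growth inhibition versus control, determined twice in duplicate.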
# [18] = test system: Klebsiella pneumoniae; test: Antibacterial activity against Klebsiella pneumoniae HK11750/08 clinical isolate after 24 hrs by microdilution assay; type: functional; details: HK11750/08, 24 h
# [19] = test system: Klebsiella pneumoniae; test: Antibacterial activity against Klebsiella pneumoniae HK14368/08 clinical isolate after 24 hrs by microdilution assay; type: functional; details: HK14368/08, 24 h
# [20] = test system: Pseudomonas aeruginosa; test: Antibacterial activity against Pseudomonas aeruginosa ATCC 9027 after 24 hrs by microdilution assay; type: functional; details: ATCC 9027, 24 h; procedure, shortened: as §3
# [21] = test system: Staphylococcus aureus; test: Antibacterial activity against Staphylococcus aureus ATCC 6538 after 48 hrs by microdilution assay; type: functional; details: ATCC 6538, 48 h
# [22] = test system: Staphylococcus aureus; test: Antibacterial activity against methicillin-resistant Staphylococcus aureus HK5996/08 clinical isolate after 48 hrs by microdilution assay; type: functional; details: HK5996/08, 48 h
# [23] = test system: Staphylococcus epidermidis; test: Antibacterial activity against Staphylococcus epidermidis HK6966/08 clinical isolate after 48 hrs by microdilution assay; type: functional; details: HK6966/08, 48 h
# [24] = test system: Enterococcus sp.; test: Antibacterial activity against Enterococcus sp. HK14365/08 clinical isolate after 48 hrs by microdilution assay; type: functional; details: HK14365/08, 48 h
# [25] = test system: Escherichia coli; test: Antibacterial activity against Escherichia coli ATCC 8739 after 48 hrs by microdilution assay; type: functional; details: ATCC 8739, 48 h; procedure, shortened: as §3
# [26] = test system: Klebsiella pneumoniae; test: Antibacterial activity against Klebsiella pneumoniae HK11750/08 clinical isolate after 48 hrs by microdilution assay; type: functional; details: HK11750/08, 48 h
# [27] = test system: Klebsiella pneumoniae; test: Antibacterial activity against Klebsiella pneumoniae HK14368/08 clinical isolate after 48 hrs by microdilution assay; type: functional; details: HK14368/08, 48 h
# [28] = test system: Pseudomonas aeruginosa; test: Antibacterial activity against Pseudomonas aeruginosa ATCC 9027 after 48 hrs by microdilution assay; type: functional; details: ATCC 9027, 48 h; procedure, shortened: as §3
# [29] = test system: Candida albicans; test: Antifungal activity against Candida albicans ATCC 44859 up to 1 mM after 24 to 48 hrs by microdilution assay; type: functional, organism-based
# Procedure, shortened: (§4)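 Fungal microdilution following modified CLSI M27-A3/M38-A2, in RPMI 1640 with L-glutamine and 0.165 M MOPS at pH 7.0, with DMSO no more than 2% final. Compounds were 2-fold serially diluted from 2000 to 0.488 µmol/l. The inoculum was 5×10^3 cfu/ml. Incubation was at 35 °C, read visually at 24/48 h (T. mentagrophytes at 72/120 h). MIC was IC80 for yeasts and IC50 for filamentous fungi, determined twice in duplicate.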
# [30] = test system: Candida albicans; test: Antifungal activity against Candida albicans ATCC 90028 up to 1 mM after 24 to 48 hrs by microdilution assay; type: functional, organism-based; procedure, shortened: as §4
# [31] = test system: Candida parapsilosis; test: Antifungal activity against Candida parapsilosis ATCC 22019 up to 1 mM after 24 to 48 hrs by microdilution assay; type: functional, organism-based; procedure, shortened: as §4
# [32] = test system: Pichia kudriavzevii; test: Antifungal activity against Candida krusei ATCC 6258 up to 1 mM after 24 to 48 hrs by microdilution assay; type: functional, organism-based; procedure, shortened: as §4
# [33] = test system: Pichia kudriavzevii; test: Antifungal activity against Candida krusei E28 clinical isolate up to 1 mM after 24 to 48 hrs by microdilution assay; type: functional, organism-based; procedure, shortened: as §4
# [34] = test system: Candida tropicalis; test: Antifungal activity against Candida tropicalis 156 clinical isolate up to 1 mM after 24 to 48 hrs by microdilution assay; type: functional, organism-based; procedure, shortened: as §4
# [35] = test system: Nakaseomyces glabratus; test: Antifungal activity against Candida glabrata 20/I clinical isolate up to 1 mM after 24 to 48 hrs by microdilution assay; type: functional, organism-based; procedure, shortened: as §4
# [36] = test system: Clavispora lusitaniae; test: Antifungal activity against Candida lusitaniae 2446/I clinical isolate up to 1 mM after 24 to 48 hrs by microdilution assay; type: functional, organism-based; procedure, shortened: as §4
# [37] = test system: Trichosporon asahii; test: Antifungal activity against Trichosporon asahii 1188 clinical isolate up to 1 mM after 24 to 48 hrs by microdilution assay; type: functional, organism-based; procedure, shortened: as §4
# [38] = test system: Aspergillus fumigatus; test: Antifungal activity against Aspergillus fumigatus 231 up to 1 mM after 24 to 48 hrs by microdilution assay; type: functional, organism-based; procedure, shortened: as §4
# [39] = test system: Lichtheimia corymbifera; test: Antifungal activity against Absidia corymbifera 272 up to 1 mM after 24 to 48 hrs by microdilution assay; type: functional, organism-based; procedure, shortened: as §4
# [40] = test system: Trichophyton mentagrophytes; test: Antifungal activity against Trichophyton mentagrophytes 445 up to 1 mM after 72 to 120 hrs by microdilution assay; type: functional, organism-based; procedure, shortened: as §4
Compound,IC50 [1] [µM],IC50 [2] [µM],IC50 [3] [µM],IC50 [4] [µM],IC50 [5] [µM],IC50 [6] [µM],IC50 [7] [µM],IC50 [8] [µM],IC50 [9] [µM],IC50 [10] [µM],IC50 [11] [µM],IC50 [12] [µM],MIC95 [13] [µM],MIC95 [14] [µM],MIC95 [15] [µM],MIC95 [16] [µM],MIC95 [17] [µM],MIC95 [18] [µM],MIC95 [19] [µM],MIC95 [20] [µM],further results
COc1ccc(C2=C(c3cccc(Cl)c3Cl)C(=O)OC2(CO)CO)cc1,> 40,> 40,> 40,> 40,> 40,> 40,> 40,> 40,> 40,> 40,> 40,> 40,7.81,62.5,250,500,> 500,> 500,> 500,> 500,MIC95 [21]: 15.6 µM; MIC95 [22]: 125 µM; MIC95 [23]: 250 µM; MIC95 [24]: > 500 µM; MIC95 [25]: > 500 µM; MIC95 [26]: > 500 µM; MIC95 [27]: > 500 µM; MIC95 [28]: > 500 µM; Activity [29]: inactive; Activity [30]: inactive; Activity [31]: inactive; Activity [32]: inactive; Activity [33]: inactive; Activity [34]: inactive; Activity [35]: inactive; Activity [36]: inactive; Activity [37]: inactive; Activity [38]: inactive; Activity [39]: inactive; Activity [40]: inactive
COc1cc(OC)c(C2=C(c3ccc(OC)c(OC)c3OC)COC2=O)c(OC)c1,> 40,> 40,22.8,> 40,> 40,> 40,> 40,> 40,> 40,> 40,> 40,> 40,31.2,62.5,125,> 500,> 500,> 500,> 500,> 500,MIC95 [21]: 31.2 µM; MIC95 [22]: 62.5 µM; MIC95 [23]: 125 µM; MIC95 [24]: > 500 µM; MIC95 [25]: > 500 µM; MIC95 [26]: > 500 µM; MIC95 [27]: > 500 µM; MIC95 [28]: > 500 µM
COc1ccc(C2=C(c3ccc(OC)c(OC)c3)C(CO)OC2=O)cc1 (stereo unspecified),> 40,> 40,> 40,> 40,> 40,> 40,> 40,> 40,> 40,> 40,> 40,> 40,125,125,62.5,> 125,> 125,> 125,> 125,> 125,MIC95 [21]: 125 µM; MIC95 [22]: 125 µM; MIC95 [23]: 62.5 µM; MIC95 [24]: > 125 µM; MIC95 [25]: > 125 µM; MIC95 [26]: > 125 µM; MIC95 [27]: > 125 µM; MIC95 [28]: > 125 µM

# — ChEMBL document CHEMBL4251593, “Nontoxic combretafuranone analogues with high in vitro antibacterial activity” (Eur J Med Chem, 2018)
